Assay [1] concerns DENV2 NGC E-M196V mutant virus. In words: Viral infectivity assay. Type of assay: cell-based, dengue virus serotype 2. The conditions noted are these: versus DENV2 NGC wildtype. Summed up:
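DENV2 inoculum in EBSS at MOI 1 pre-incubated with test compound over a concentration series, 45 min at 37 °C. The mixture was added to cell monolayers for 1 h at 37 °C, then washed off with PBS. Inhibitor-free medium was added for 24 h (single cycle). Supernatant yield was titred by plaque assay on BHK-21 cells with CMC overlay, 4.5 days, crystal violet.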

A further assay deals with DENV2 sE Q271E (Dengue virus type 2, UniProt P14340, Q551E). The assay is described as follows: Biolayer interferometry, DENV2 sE Q271E. The conditions noted are these: versus wildtype sE. The class given is binding, dengue virus serotype 2. (Biolayer interferometry detects binding as a change in optical thickness at a sensor tip.)
The subject of another assay is ZIKV PF13-251013-18. In words: Viral infectivity assay. Type of assay: cell-based, Zika virus. The conditions noted are these: read-out: IC90 against ZIKV PF13-251013-18, Vero cells.
In the next assay the target is DENV2 sE-M196V (Dengue virus type 2, UniProt P14340, M476V). The assay is described as follows: Biolayer interferometry, DENV2 sE-M196V. Type of assay: binding, dengue virus serotype 2. The conditions noted are these: versus wildtype sE.

Each structure is given as a SMILES string.

As to `NC(=O)c1cccc(-c2cc(Nc3ccc(OC(F)(F)F)cc3)ncn2)c1` [GNF-2], the “Sensitivity of DENV2 E-M196V virus to compound” value in assay [1] is reported as “Reduced sensitivity”. Also, the “Effect of Q271E substitution on binding” value on DENV2 sE Q271E is “affinity comparable to wildtype”. Besides, the IC90 in the assay on ZIKV PF13-251013-18 is 107 µM. The “Effect of M196V mutation on binding” value on DENV2 sE-M196V is “more significantly affected”.

By IC90 is commonly meant the concentration needed for an effect of 90%.

The record behind these values is paper PMC6097893 (Cell chemical biology, 2018).
